Drawing on ChEMBL document CHEMBL5653631, “A Potent and Selective ULK1 Inhibitor Suppresses Autophagy and Sensitizes Cancer Cells to Nutrient Stress” (iScience, 2018), this text covers fold change (FC) and inhibition for three molecules.

For experiment [1], the target named is Serine/threonine-protein kinase 10 (Homo sapiens) (UniProt O94804). Briefly: Inhibition of human recombinant LOK at 40 nM related to control ULK1.
In experiment [2] the target is Activin receptor type-2A (Homo sapiens) (UniProt P27037). Briefly: Inhibition of human recombinant ACTR2 at 40 nM in presence of ATP by radiometric assay relative to control.
Experiment [3] addresses Receptor tyrosine-protein kinase erbB-2 (Homo sapiens) (UniProt P04626). The experiment can be described thus: Inhibition of human recombinant ErbB2 at 40 nM related to control ULK1.
The target in experiment [4] is Cyclin-dependent kinase-like 3 (Homo sapiens) (UniProt Q8IVW4). Briefly: Inhibition of human recombinant CDKL3 at 40 nM in presence of ATP by radiometric assay relative to control.
Experiment [5] has as its target T1, MAP/microtubule affinity-regulating kinase 4 (Homo sapiens) (UniProt Q96L34).
T1 sequence (whole entry): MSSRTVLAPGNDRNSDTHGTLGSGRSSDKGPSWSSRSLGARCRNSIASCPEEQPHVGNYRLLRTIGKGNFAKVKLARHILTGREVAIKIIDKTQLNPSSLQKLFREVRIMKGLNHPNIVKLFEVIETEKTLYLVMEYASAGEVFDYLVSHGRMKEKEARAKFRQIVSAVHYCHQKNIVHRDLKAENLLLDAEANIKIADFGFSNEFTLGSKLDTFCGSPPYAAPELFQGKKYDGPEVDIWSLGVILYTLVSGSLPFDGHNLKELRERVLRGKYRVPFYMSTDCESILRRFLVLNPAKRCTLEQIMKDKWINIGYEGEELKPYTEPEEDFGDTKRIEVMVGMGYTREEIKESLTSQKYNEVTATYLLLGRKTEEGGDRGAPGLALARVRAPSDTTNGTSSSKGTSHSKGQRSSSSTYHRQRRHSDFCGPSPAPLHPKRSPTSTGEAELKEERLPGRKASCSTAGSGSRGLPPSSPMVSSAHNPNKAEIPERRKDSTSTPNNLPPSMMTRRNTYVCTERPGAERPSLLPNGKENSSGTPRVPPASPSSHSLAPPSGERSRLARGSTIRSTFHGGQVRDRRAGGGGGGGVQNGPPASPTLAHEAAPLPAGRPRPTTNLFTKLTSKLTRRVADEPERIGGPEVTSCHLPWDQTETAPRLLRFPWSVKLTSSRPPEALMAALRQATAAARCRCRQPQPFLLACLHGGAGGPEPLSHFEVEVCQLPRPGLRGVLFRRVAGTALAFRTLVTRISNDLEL
Briefly: Inhibition of human recombinant MARK4 at 500 nM related to control ULK1.

Experiment [6] addresses Rhodopsin kinase GRK7 (Homo sapiens) (UniProt Q8WTQ7). Briefly: Inhibition of human recombinant GPRK7 at 500 nM related to control ULK1.
Experiment [7] deals with Serine/threonine-protein kinase 26 (Homo sapiens) (UniProt Q9P289). The experiment can be described thus: Inhibition of human recombinant MST4 at 500 nM in presence of ATP by radiometric assay relative to control.
Experiment [8] deals with Dual specificity tyrosine-phosphorylation-regulated kinase 1B (Homo sapiens) (UniProt Q9Y463). Briefly: Inhibition of human recombinant DYRK1B at 500 nM related to control ULK1.
For experiment [9], the target named is Tyrosine-protein kinase ABL2 (Homo sapiens) (UniProt P42684). Briefly: Inhibition of human recombinant ABL2 at 500 nM in presence of ATP by radiometric assay relative to control. In outline: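 Panel of 327 recombinant human kinases in radiometric activity assays, each screened in duplicate at a single inhibitor concentration; percent activity remaining relative to vehicle control, percent inhibition taken as 100 minus activity remaining.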

In experiment [10] the target is eIF-2-alpha kinase GCN2 (Homo sapiens) (UniProt Q9P2K8). The experiment can be described thus: Inhibition of human recombinant GCN2 at 15 nM in presence of ATP by radiometric assay relative to control.
In experiment [11] the target is T2, Serine/threonine-protein kinase 17B (Homo sapiens) (UniProt O94768).
T2 sequence (whole entry): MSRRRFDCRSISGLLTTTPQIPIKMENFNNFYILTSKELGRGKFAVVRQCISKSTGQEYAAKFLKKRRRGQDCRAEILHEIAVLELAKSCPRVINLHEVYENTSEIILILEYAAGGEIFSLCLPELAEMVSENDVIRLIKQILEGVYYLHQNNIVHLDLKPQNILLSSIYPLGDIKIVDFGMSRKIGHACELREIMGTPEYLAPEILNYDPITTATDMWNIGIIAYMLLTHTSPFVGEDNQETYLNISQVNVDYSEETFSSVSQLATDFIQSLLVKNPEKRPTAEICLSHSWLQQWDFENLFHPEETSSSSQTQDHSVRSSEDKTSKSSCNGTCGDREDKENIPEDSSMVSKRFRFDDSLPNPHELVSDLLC
Briefly: Inhibition of human recombinant DRAK2 at 15 nM in presence of ATP by radiometric assay relative to control.

In experiment [12] the target is [Pyruvate dehydrogenase (acetyl-transferring)] kinase isozyme 4, mitochondrial (Homo sapiens) (UniProt Q16654). Briefly: Inhibition of human recombinant PDHK4 at 15 nM related to control ULK1.

As for `O=C(N[C@@H](C1CC1)C(F)(F)F)c1cc(-c2cnn3cc(-c4ccc(F)cc4)cnc23)cs1`, the fold change (FC) in experiment [1] and in experiment [3] was 0 throughout. Moreover, the inhibition (as a rule, the share of the control response that was lost under treatment) was 1% in experiment [2] and 39% in experiment [4].

In the case of `CNC(=O)c1ccccc1Oc1nc(Nc2cc(OC)c(OC)c(OC)c2)ncc1Br`, the fold change (FC) is 0.78 in experiment [5], 0.14 in [6] and 0 in experiment [8]. In addition, the inhibition in [7] was found to be 0%; in experiment [9], 21%.

On to `CC(C)[C@H](NC(=O)c1cc(-c2cnn3cc(-c4ccc(OCCN5CCCCC5)cc4)cnc23)cs1)C(F)(F)F`, for which the figures for the inhibition in experiment [10] and in [11] were 8% and 69%, respectively. Also, the fold change (FC) in experiment [12] is 0.02.
